The inhibition is the drop in the measured response relative to a control, in per cent. Higher therefore signals a strong effect.

Assay [1] is described as follows: Displacement of [3H]batrachotoxinin from sodium channel site 2 at 10 uM relative to veratridine. (Displacement assays read how much labelled ligand stays bound in the presence of the test substance.)
Assay [2] in a line: Neuroprotective effect against NMDA-induced toxicity in Sprague-Dawley rat mixed cortical neurons assessed as LDH release at 10 uM co-treated with NMDA. In kind it is functional, Cortical neurone. The method, boiled down:
(§1)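 Mixed cortical cultures from E16 Sprague–Dawley rat neocortex, grown in Neurobasal with 5% FBS and used at 12 days in vitro. Compound added 20 min (co-treatment) or 24 h (pre-treatment) before NMDA (60 µM). MK-801 10 µM served as positive control. After 24 h, LDH release was read and normalized to the NMDA-released level. Technical replicates per sample were combined across independent experiments.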

Assay [3] is described as follows: Neuroprotective effect against veratridine-induced toxicity in Sprague-Dawley mixed rat cortical neurons assessed as LDH release at 10 uM co-treated with veratridine. Background: Release of lactate dehydrogenase indicates damage to the cell membrane.
The nature of assay [4]: Neuroprotective effect against veratridine-induced toxicity in Sprague-Dawley rat mixed cortical neurons assessed as XTT release at 10 uM pre-treated before veratridine treatment. In kind it is functional, Cortical neurone.
A short description of assay [5]: Neuroprotective effect against veratridine-induced toxicity in Sprague-Dawley rat pure cortical neurons assessed as XTT release at 1 uM co-treated with veratridine. In kind it is functional, Cortical neurone. The method, boiled down: (§2)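 E16 Sprague–Dawley rat cortical cultures, either mixed (Neurobasal with 5% FBS) or pure neuronal (Neurobasal with B27), used at 12 days in vitro. Compound at 1 or 10 µM was added 20 min before veratridine (60 µM). Viability was read 24 h later by LDH release in mixed cultures and XTT in pure cultures, normalized to veratridine. Three experiments, eight replicates each.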
On the technique in general: Tetrazolium assays rely on reduction of a dye to a coloured formazan, in cell work by metabolically active cells.

Assay [6] in a line: Neuroprotective effect against veratridine-induced toxicity in Sprague-Dawley mixed rat cortical neurons assessed as LDH release at 1 uM co-treated with veratridine.
Assay [7] in a line: Neuroprotective effect against veratridine-induced toxicity in Sprague-Dawley rat pure cortical neurons assessed as XTT release at 10 uM co-treated with veratridine. In kind it is functional, Cortical neurone. A digest of the protocol: as §2
A short description of assay [8]: Neuroprotective effect against NMDA-induced toxicity in Sprague-Dawley rat mixed cortical neurons assessed as LDH release at 10 uM pre-treated before NMDA treatment. In kind it is functional, Cortical neurone. A digest of the protocol:
as §1

The nature of assay [9]: Neuroprotective effect against NMDA-induced toxicity in Sprague-Dawley rat mixed cortical neurons assessed as LDH release at 1 uM pretreated before NMDA treatment. In kind it is functional, Cortical neurone. The method, boiled down:
as §1

Assay [10] can be described thus: Neuroprotective effect against NMDA-induced toxicity in Sprague-Dawley rat mixed cortical neurons assessed as LDH release at 1 uM co-treated with NMDA. In kind it is functional, Cortical neurone. A digest of the protocol:
as §1

The subject of a further assay is Cortical neurone. Description: Neuroprotective effect against NMDA-induced toxicity in Sprague-Dawley rat mixed cortical neurons assessed as LDH release at 0.1 uM co-treated with NMDA. In kind it is functional. A digest of the protocol: as §1

Calls of active or inactive are those of the source. The calls are words filed in the database; no cut-off is given here.

In the case of `COc1ccc(C(=O)O[C@H]2CC[C@@]3(C)[C@@H]4CC[C@H]5[C@]6(O)C[C@H](O)[C@@]7(O)[C@@H](CN8C[C@@H](C)CC[C@H]8[C@@]7(C)O)[C@]6(O)C[C@@]53O[C@]24O)cc1OC`, the inhibition in assay [1] worked out at 100%.
Regarding `Cn1nc(-c2ccccc2)cc1-c1c[nH]c2ccccc12`, the Activity in assay [2] is reported as 76.7%. This compound had an inhibition in [1] of 14%.
As to `O=[N+]([O-])c1cccc(-c2cc(-c3ccccc3)n[nH]2)c1`, the Activity is 75.6% in assay [2]; 26.6% in [3]; 70% in assay [4]; 80.9% in assay [5]; 77.6% in assay [6]; 51.2% in assay [7]. Also, the inhibition in assay [1] was found to be 15%.
On to `COc1cccc(-c2cc(-c3ccccc3)nn2C)c1`, for which the Activity in assay [2] was 78.3%. In addition, the inhibition in assay [1] worked out at 12%.
`CC(=O)N1N=C(c2ccc([N+](=O)[O-])cc2)CC1c1ccccc1` (stereo unspecified): the Activity in [2] amounted to 85.5%. This compound had an inhibition in assay [1] of 17%.
For `Cn1nc(-c2ccccc2)cc1-c1cccc([N+](=O)[O-])c1` the same measures were 85.5% and 4%.
Consider `Clc1ccc(-c2cc(-c3ccccc3)n[nH]2)cc1`, for which the Activity in assay [2] amounted to 66.1%; in assay [3], 24.2%; in assay [4], 70%; in [5] it was 75%; in assay [6] it was 74.1%; in [7], 56.5%. Moreover, in assay [1], the inhibition worked out at 16%.
Consider `Clc1cccc(-c2cc(-c3ccccc3)n[nH]2)c1`, for which the Activity in assay [2] is reported as 96.4%. Besides, the inhibition in [1] was 21%.
The like results for `O=[N+]([O-])c1ccc(-c2cc(-c3ccccc3)n[nH]2)cc1` were, in that order, 89% and 14%.
Consider `COc1ccc(-c2cc(-c3ccccc3)n[nH]2)cc1`, for which the Activity was determined as 67.2% in assay [2]; 49.2% in assay [3]; 95% in assay [8]; 50% in [4]; 70.4% in [5]; 91.1% in [9]. Further, the results for the Activity in assay [6], in [7] and in [10] were 80.9%, 64.9% and 81.7%, respectively. Moreover, in assay [1], the inhibition was determined as 30%.
Take `Cn1nc(-c2ccccc2)cc1-c1ccc2[nH]ccc2c1`: the Activity in assay [2] is 67.1%; in assay [3] it was 63.2%; in [8], 86%; in assay [4], 40%; in assay [5], 82.7%; in [9] it was 90.2%. The figures for the Activity in assay [6], in [7] and in assay [10] were 87.9%, 56.8% and 80.3%, respectively. In addition, the result in the assay with Cortical neurone was inactive. In [1], this compound yielded an inhibition of 41%.
In the case of `COc1cccc(-c2cc(-c3ccccc3)n[nH]2)c1`, in assay [2], the Activity was determined as 76%. Besides, the inhibition in [1] is 27%.
In the case of `Cn1nc(-c2ccc([N+](=O)[O-])cc2)cc1-c1ccccc1`, in [2], the Activity amounted to 86.3%. In addition, in [1], the inhibition stood at 8%.
As to `CC(=O)N1N=C(c2ccccc2)CC1c1cccc(Cl)c1` (stereo unspecified), the Activity in assay [2] is 86.4%. In addition, in assay [1], the inhibition was found to be 27%.
Turning to `COc1ccccc1-c1cnn(-c2ccccc2)c1`, in [2], the Activity is 80.3%. For the same compound, in assay [1], the outcome was inactive.
The like results for `Cn1nc(-c2ccc(C(=O)O)cc2)cc1-c1ccc(C(C)(C)C)cc1` were, in that order, 61.1% and “inactive”.
For `Cn1nc(-c2ccccc2)cc1-c1cccc(Cl)c1`, in assay [2], the Activity is listed as 65.6%. Moreover, the inhibition in assay [1] was determined as 15%.
For `COc1cccc(C2CC(c3ccccc3)=NN2C(C)=O)c1` (stereo unspecified) the same measures were 81% and 16%.
For `Cn1nc(-c2ccc(Cl)cc2)cc1-c1ccccc1` the same measures were 87.3% and 13%.
The like results for `COc1ccc(-c2cc(-c3ccccc3)n(C)n2)cc1` were, in that order, 70.4% and 8%.

These data come from ChEMBL document CHEMBL1143985, “Aryl azoles with neuroprotective activity--parallel synthesis and attempts at target identification” (2008).
